Hits are enriched below; roughly 2.3% of the tested compounds scored in any of these assays.
TRPC6 act: mouse TRPC6 channel activation. HEK293-TRPC6 membrane potential dye fluorescence; stronger effect = higher value. AID 2550. 0.13% of 310,000 active. B-score at 10 µM. Q61143;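 active = B-score of the integrated fluorescence ratio above library mean plus 3 SD, and starting fluorescence ratio within library mean plus 5 SD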;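 also: higher score means more depolarization so channel activation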
TRPC4 inh: inhibitors of mouse TRPC4 channel | Q9QUQ5 | HEK293 TRPC4beta/mu-opioid, DAMGO-evoked Fluo4 calcium flux; stronger effect = lower value | B-score at 10 µM | 0.39% of 300,000 active | AID 2247;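 active = B-score over 3 SD under the library average, no early fluorescence shift, positive overall ratio signal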
Target sequence (Q9QUQ5 whole entry, looked up): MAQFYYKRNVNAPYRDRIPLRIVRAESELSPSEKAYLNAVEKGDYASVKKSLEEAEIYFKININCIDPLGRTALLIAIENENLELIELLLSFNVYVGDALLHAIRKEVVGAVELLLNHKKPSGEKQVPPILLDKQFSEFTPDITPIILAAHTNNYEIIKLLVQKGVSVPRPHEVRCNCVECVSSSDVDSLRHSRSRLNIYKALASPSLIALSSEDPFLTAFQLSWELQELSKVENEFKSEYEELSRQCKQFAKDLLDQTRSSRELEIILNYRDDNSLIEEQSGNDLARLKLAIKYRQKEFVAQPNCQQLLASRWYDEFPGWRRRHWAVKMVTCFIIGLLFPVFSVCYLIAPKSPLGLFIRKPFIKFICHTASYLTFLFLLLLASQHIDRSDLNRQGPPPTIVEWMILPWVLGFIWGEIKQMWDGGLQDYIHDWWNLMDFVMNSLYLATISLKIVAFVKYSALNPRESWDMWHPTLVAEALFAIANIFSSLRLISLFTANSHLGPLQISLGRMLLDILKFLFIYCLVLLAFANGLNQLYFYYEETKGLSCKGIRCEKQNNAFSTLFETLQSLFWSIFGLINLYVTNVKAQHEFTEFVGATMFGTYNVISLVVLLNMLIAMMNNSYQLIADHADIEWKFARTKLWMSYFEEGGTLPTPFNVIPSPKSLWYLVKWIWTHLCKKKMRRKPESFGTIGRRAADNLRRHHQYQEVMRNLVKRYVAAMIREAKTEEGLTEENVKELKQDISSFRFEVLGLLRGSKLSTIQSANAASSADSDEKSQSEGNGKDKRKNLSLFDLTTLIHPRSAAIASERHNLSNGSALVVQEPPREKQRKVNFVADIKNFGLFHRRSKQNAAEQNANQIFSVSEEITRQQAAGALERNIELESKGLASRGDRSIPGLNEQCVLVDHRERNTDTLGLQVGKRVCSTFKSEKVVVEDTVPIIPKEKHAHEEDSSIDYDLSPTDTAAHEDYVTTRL
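test system = HEK293 cells with stable TRPC4beta plus mu-opioid receptor expression | detection = Fluo4 Ca2+ flux fluorescence | read-out = integrated fluorescence ratio relative to baseline, converted to per-well B score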
TRPC6 inhibitor: mouse TRPC6 channel inhibition. B-score at 10 µM. HEK293-TRPC6, membrane potential dye, ACh-evoked depolarization; stronger effect = lower value. 1.1% of 310,000 active;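 active = B-score under library mean minus 3 SD, initial fluorescence not abnormally high, positive integrated signal ratio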;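 also: B-score derived from integrated fluorescence ratio over the kinetic read; more negative B-score means stronger inhibition of depolarization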
TRPC4 PAM: allosterically enhances the mouse TRPC4 cation channel | Q9QUQ5 | HEK293 TRPC4beta/mu-opioid, DAMGO EC20, Fluo-4 Ca2+ flux; stronger effect = higher value | B-score at 10 µM | 0.42% of 310,000 active | AID 2227;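 active = B-score of calcium response area above 5 SD of library B-scores, with initial fluorescence ratio within 5 SD of library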;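 also: B-score of integrated fluorescence ratio over time as area under calcium response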
TRPC4 act: activators of mouse TRPC4 channel | 0.49% of 310,000 active | B-score at 10 µM | HEK293 TRPC4beta/mu-opioid, Fluo4 calcium fluorescence; stronger effect = higher value | Q9QUQ5;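 active = B-score above 5 SD of library B-scores, and initial fluorescence ratio not above library mean plus 5 SD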;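 also: positive B-score marks a calcium rise read as TRPC4 activation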
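system = HEK293 cells stably co-expressing mouse TRPC4beta and mu-opioid receptor | schedule = Fluo4 dye loading 45 min at room temperature, 110 s recording | measure = B-scored integrated calcium fluorescence ratio | signal = Fluo4 calcium-sensitive dye fluorescence, kinetic, 1 Hz baseline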
TRPC4 spec 2: mouse TRPC4 off-target activity of TRPC6 inhibitors, second screen | shares compounds with TRPC6 inhibitor | AID 2776 | HEK293 TRPC4/MOR, membrane potential dye fluorescence; channel activated by saturating DAMGO dose | 42% of 920 active | inhibition, % at 10 µM;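 active = compounds whose fluorescence signal differed from control wells by over 3 SD, either direction, in both duplicate plates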
TRPC4 spec: tests whether TRPC6 inhibitors also affect mouse TRPC4; 61% of 920 active; AID 2777; HEK293 TRPC4/mu-opioid, membrane potential fluorescence; shares compounds with TRPC6 inhibitor; activity change, negative = inhibition, % at 10 µM;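 active = rise or fall in signal beyond 3 SD of buffer-only wells in both replicate plates, either sign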;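 also: integrated kinetic ratio of fluorescence range over baseline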
HEK293 MPD ctr 2-1: second counter-screen for TRPC6 inhibitors: parental HEK293 cells; shares compounds with TRPC6 inhibitor; parental HEK293 membrane potential dye fluorescence; maximal acetylcholine challenge after compound addition; signal change vs control, % at 10 µM; 31% of 920 active; AID 2779;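 active = membrane potential signal moving either way by over 3 SD of the maximum-effect control, in both duplicate plates, meaning non-specific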
HEK293 MPD ctr-1: parental HEK293 nonspecific activity of TRPC6 inhibitors | shares compounds with TRPC6 inhibitor | parental HEK293 membrane potential dye fluorescence | membrane potential signal change, % at 10 µM | 60% of 920 active;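 active = membrane potential signal shifting up or down by more than 3 SD of buffer-only wells, on both duplicate plates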
HEK293 MPD ctr-2: parental HEK293 nonspecific activity of TRPC6 modulators | AID 488924 | membrane potential dye fluorescence | shares compounds with TRPC6 inhibitor | membrane potential signal change, % at 10 µM | 51% of 2,400 active;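 active = membrane potential signal moves up or down beyond 5 SD from buffer-only wells, on both duplicate plates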
HEK293 MPD ctr 2-2: parental HEK293 nonspecific activity of TRPC6 modulators, second screen. 14% of 2,400 active. shares compounds with TRPC6 inhibitor. inhibition, % at 10 µM. membrane potential dye fluorescence; after compound, maximal acetylcholine stimulation;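 active = membrane potential signal drops by more than 5 SD from the mean control signal, in both duplicate plates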;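 also: plate controls were acetylcholine ECmax control wells for no effect and buffer only wells for full effect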
TRPC4/MOR mod: mouse TRPC4 off-target activity of TRPC6 modulators. AID 488927. percent change from control (negative = decrease, positive = increase), % at 10 µM. shares compounds with TRPC6 inhibitor. 69% of 2,400 active. HEK293 TRPC4/mu-opioid, membrane potential fluorescence;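 active = membrane potential signal moved up or down beyond 5 SD of buffer control wells, in both duplicate plates, actives on both sides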;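 also: plate controls were assay buffer wells for no effect and DAMGO maximal-effect wells for full effect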
TRPC4/MOR inh 2: second selectivity test of TRPC6 modulators against mouse TRPC4 | shares compounds with TRPC6 inhibitor | 55% of 2,400 active | inhibition, % at 10 µM | AID 488928 | HEK293 TRPC4/mu-opioid, membrane potential dye fluorescence; stimulated with maximal-effect DAMGO;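 active = drop in membrane potential signal beyond 5 SD of the control wells in both duplicate plates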;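 also: TRPC4 counter screen for TRPC6 hits run under conditions tuned for TRPC6 not TRPC4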
TRPC6 inh conf: confirmation of mouse TRPC6 inhibitors. HEK293-TRPC6, membrane potential dye, ACh-evoked depolarization. inhibition, % at 10 µM. 43% of 3,300 active. shares compounds with TRPC6 inhibitor. AID 488960;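 active = fluorescence ratio falls more than 5 SD below the full-stimulation control mean, in both duplicate runs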;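 also: integrated fluorescence ratio of peak minus minimum over baseline after agonist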
TRPC6 act conf: confirmation of mouse TRPC6 activators; shares compounds with TRPC6 inhibitor; HEK293-TRPC6 membrane potential dye fluorescence, FDSS; activation, % at 10 µM; 11% of 2,800 active; AID 488961;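 active = ratio signal rise beyond 5 SD above unstimulated control wells' mean, seen in both duplicate runs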;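 also: plate controls were buffer EC0 wells for no effect and acetylcholine ECmax response for full effect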
Active calls of the source: *; i = inactive; . = no result shown.

SMILES	TRPC6 act	TRPC4 inh	TRPC6 inhibitor	TRPC4 PAM	TRPC4 act	HEK293 MPD ctr-2	HEK293 MPD ctr 2-2	TRPC4/MOR mod	TRPC4/MOR inh 2	TRPC6 inh conf	TRPC6 act conf	others
COC(=O)c1cc2c(=O)n3ccccc3nc2n(Cc2cccnc2)c1=N	i	i	-7.8*	i	i	.	.	.	.	i	i	TRPC4 spec 2=75%*;TRPC4 spec=-33%*;HEK293 MPD ctr 2-1=i;HEK293 MPD ctr-1=-520%*
CN(C)CCCN(C(=O)/C=C/c1cccs1)c1nc2c(F)cccc2s1	i	i	-7.1*	i	i	.	.	.	.	i	i	TRPC4 spec 2=i;TRPC4 spec=i;HEK293 MPD ctr 2-1=i;HEK293 MPD ctr-1=i
COc1ccc(OCCOC(=O)CCS(=O)(=O)c2ccc(C)cc2)cc1	i	i	i	i	i	.	.	.	.	.	.
CCOC(=O)c1c(NCCN(C)C)c2ccccc2[nH]c1=O	i	i	i	i	i	.	.	.	.	.	.
COc1ccc(C=Nc2ccc3[nH]ncc3c2)c(O)c1	i	i	i	i	i	.	.	.	.	.	.
CCN(CC)C(=O)N1CCn2c(nc3ccccc32)C1	i	i	-5.5*	i	i	i	i	12%*	i	i	i
CCOC(=O)c1ccc2nc(C)cc(Nc3cccc(C(=O)O)c3)c2c1	i	i	i	i	i	.	.	.	.	.	.
S=C(Nc1ccc(Oc2ccccc2)cc1)Nc1cccnc1	i	i	i	i	i	.	.	.	.	.	.
CCOc1ccc(C(=O)OCC(=O)N2CCCC2)cc1	i	i	i	i	i	.	.	.	.	.	.
O=C(N/N=C/c1cccnc1)c1ccc([N+](=O)[O-])cc1	i	i	-5.3*	i	i	-196%*	i	-36%*	30%*	i	i
COc1ccc(-c2coc3cc(OC)cc(O)c3c2=O)cc1	i	i	-8.6*	i	i	i	i	i	i	i	i
COc1ccc(C2=NN(c3ccccc3)C(=O)/C2=C\c2ccc(O)c(OC)c2)cc1	i	i	-6.8*	i	i	.	.	.	.	i	i	TRPC4 spec 2=i;TRPC4 spec=i;HEK293 MPD ctr 2-1=i;HEK293 MPD ctr-1=i
Cc1ccc(N=Nc2c(N)[nH]n3c(=O)cc(-c4ccccc4)nc23)cc1	i	i	-8.6*	i	i	.	.	.	.	79%*	i	TRPC4 spec 2=52%*;TRPC4 spec=-17%*;HEK293 MPD ctr 2-1=i;HEK293 MPD ctr-1=-220%*
CCOC(=O)c1c(C)n(C)c2ccc(OC)c(NC(=O)CCN3CCC(Cc4ccccc4)CC3)c12	i	i	-5.2*	i	i	i	i	i	70%*	54%*	i
CC(CN1c2ccccc2Sc2ccccc21)N(C)C (stereo unspecified)	i	i	-6.1*	i	i	i	94%*	8.0%*	32%*	72%*	i
CCOC(=O)N1CCN(S(=O)(=O)c2ccc(OCC)c(C)c2)CC1	12*	i	-9.9*	i	i	i	i	18%*	i	74%*	128%*
COCCn1c(C)cc(/C=C(\C#N)C(=O)OCC(=O)N(C)c2c(N)n(Cc3ccccc3)c(=O)[nH]c2=O)c1C	i	i	i	i	i	.	.	.	.	.	.
Cc1ccc(-c2c[n+](Cc3ccc(Cl)cc3)c3n2CCC3)cc1	i	i	i	i	i	.	.	.	.	.	.
COc1cc2ccccc2cc1C(=O)N(CCN(C)C)c1nc2c(OC)ccc(OC)c2s1	i	i	i	i	i	.	.	.	.	.	.
COc1cc(C)ccc1NC(=O)c1ccc(S(=O)(=O)N2CCOCC2)cc1	i	i	-6.1*	i	i	i	i	i	i	i	i
CC1CC(C)CN(c2nc3c(c(=O)n(C)c(=O)n3C)n2CCSc2ncccn2)C1 (stereo unspecified)	i	i	i	i	i	.	.	.	.	.	.
S=C(NC1CCCC1)N1CCN(c2ncccn2)CC1	i	i	i	i	i	.	.	.	.	.	.
CS(=O)(=O)c1ccccc1-c1nnc(NC(=O)c2ccc(S(=O)(=O)N3CCCC3)cc2)o1	i	i	i	i	i	.	.	.	.	.	.
COc1ccc(CCNCC(O)COc2cccc(Br)c2)cc1 (stereo unspecified)	i	i	-5.5*	i	i	186%*	i	30%*	50%*	i	.
O=C(CN1C2=NCCN2c2ccccc21)c1ccc2c(c1)OCO2	i	i	i	i	i	.	.	.	.	.	.
SMILES	TRPC6 act	TRPC4 inh	TRPC6 inhibitor	TRPC4 PAM	TRPC4 act	HEK293 MPD ctr-2	HEK293 MPD ctr 2-2	TRPC4/MOR mod	TRPC4/MOR inh 2	TRPC6 inh conf	TRPC6 act conf	others
CCCCn1cnc2sc3c(c2c1=N)CCCC3	i	i	-7.1*	i	i	.	.	.	.	i	i	TRPC4 spec 2=62%*;TRPC4 spec=-17%*;HEK293 MPD ctr 2-1=i;HEK293 MPD ctr-1=-228%*
O=C(CSC1=NS(=O)(=O)c2ccccc2N1)Nc1ccccc1F	i	i	i	i	i	.	.	.	.	.	.
COCc1ccc(CN2CCCC(CCC(=O)NCc3cccc(OC)c3)C2)o1 (stereo unspecified)	i	i	i	i	i	.	.	.	.	.	.
CCN1CCN(S(=O)(=O)c2ccc(C(=O)Nc3sc4c(c3C(N)=O)CCN(CC)C4)cc2)CC1	i	i	-10*	i	i	-144%*	i	-27%*	37%*	58%*	i
Cc1nnc(-c2ccc(Cl)cc2)nc1NCCN(C)C	i	i	-5*	i	i	i	i	i	i	i	i
COc1cccc(-c2nc(NCC3CCCO3)c3ccccc3n2)c1O (stereo unspecified)	i	i	i	i	i	.	.	.	.	.	.
Nc1cc(=O)[nH]c(=O)n1Cc1ccco1	i	i	-5.3*	i	i	i	i	i	i	i	i
